IDH1 mut inh = inhibitors of human IDH1 R132H | O75874 | IDH1 R132H reductase, diaphorase/resazurin fluorescence, 60 min | inhibition, % at 10 µM | actives 0.18% (n = 70,000); in the data active means inhibition above about 34%; inconclusive means no clear call, values can overlap the other calls; inactive means below about 11%;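 further: 0% = DMSO and 100% = no enzyme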
Pf Dd2 inh = P. falciparum Dd2 growth inhibition | SYBR Green, 72 h; stronger effect = lower value | activity change, % at 10 µM | actives 2.3% (n = 94,000); in the data active means activity change below about -80%; inconclusive means no clear call, values can overlap the other calls
GASC1 inh = inhibitors of human demethylase GASC-1 KDM4C; inhibition, % at 12.5 µM; GST-KDM4C 2-372, H3K9me3 peptide, LANCE TR-FRET; actives 0.15% (n = 96,000); AID 720574;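 active means mean replicate inhibition above about 25%, with at least 55% of replicates also reaching it, limit read from the data, passing the limit was not always enough; inconclusive means only one of those two conditions met; inactive means neither condition met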
Target sequence (Q9H3R0 2-372 limits assumed): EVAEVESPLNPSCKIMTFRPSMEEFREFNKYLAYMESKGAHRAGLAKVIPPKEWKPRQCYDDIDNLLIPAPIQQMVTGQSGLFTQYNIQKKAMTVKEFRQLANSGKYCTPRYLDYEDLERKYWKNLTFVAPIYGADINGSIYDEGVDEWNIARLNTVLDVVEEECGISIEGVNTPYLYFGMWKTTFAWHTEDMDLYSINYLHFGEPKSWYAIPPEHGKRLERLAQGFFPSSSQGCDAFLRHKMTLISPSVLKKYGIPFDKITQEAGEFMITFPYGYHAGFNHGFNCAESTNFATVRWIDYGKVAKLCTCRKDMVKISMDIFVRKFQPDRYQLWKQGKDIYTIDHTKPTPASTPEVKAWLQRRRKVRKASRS
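System: N-terminal GST-fused human GASC-1 (KDM4C) fragment, residues 2-372 / Amount: 10 nM GST-KDM4C in enzyme reaction / Also added: H3K9me3 peptide with Fe(II)/2OG / Times: 30 min demethylation and 1 h detection at room temperature / Signal: LANCE TR-FRET / Read-out basis: Fall in 671/618 emission ratio as inhibition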
T cruzi growth-1 = inhibitors of T. cruzi proliferation; T. cruzi beta-gal in NIH3T3, GalScreen luminescence, 90 h; inhibition, % at 8.34 µM; actives 5.9% (n = 77,000);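 active means mean inhibition above about 93%, with at least 55% of replicates each passing it, limit read from the data, passing the limit was not always enough; inconclusive means only one of those two conditions holds; inactive means neither condition holds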
T cruzi growth-2 = Trypanosoma cruzi proliferation inhibition. shares compounds with T cruzi growth-1. T. cruzi beta-gal in NIH3T3, GalScreen luminescence, 90 h. inhibition, % at 8.35 µM. actives 72% (n = 5,600);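 active means mean replicate inhibition above about 95% and at least 55% of replicates individually reaching it, limit read from the data; inconclusive means only one of the two criteria is met; inactive means neither criterion is met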
T cruzi growth-3 = Trypanosoma cruzi proliferation inhibition. shares compounds with T cruzi growth-1. T. cruzi beta-gal in NIH3T3, GalScreen luminescence, 90 h. inhibition, % at 2.09 µM. actives 21% (n = 5,600). AID 651740;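 active means mean inhibition above about 95%, with at least 55% of replicates also reaching it, limit read from the data; inconclusive means meets just one of the two conditions; inactive means meets neither condition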;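 further: plate controls were neutral control median for no effect and positive control median for full effect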
3T3 cytotox = kills mouse NIH/3T3 fibroblasts; NIH/3T3 viability, CellTiter-Glo ATP luminescence, 90 h; actives 14% (n = 5,600); shares compounds with T cruzi growth-1; cytotoxicity (signal decrease), % at 8.35 µM;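 active means mean signal decrease across replicates above about 35% based on untreated-well scatter, with enough replicates individually passing, limit read from the data; inconclusive means no rule stated though some were filed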;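 further: 0% = median of neutral control wells and 100% = median of positive control wells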
3T3 cytotox 2 = NIH/3T3 (mouse) viability loss. inhibition, % at 24.9 µM. shares compounds with T cruzi growth-1. AID 651744. NIH/3T3 viability, CellTiter-Glo ATP luminescence, 90 h. actives 56% (n = 5,600);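 active means mean loss of cell viability signal at or above a set limit, and enough replicates individually reaching it; inconclusive means meets only the mean limit or only the replicate share; inactive means meets neither condition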;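 further: 0% = median of neutral control wells and 100% = median of positive control wells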
* marks the source's active call; other numbers are inactive results; u = inconclusive; x = not tested or not shown. An excerpt weighted towards active compounds, which were near 5.8% of everything screened.

SMILES	IDH1 mut inh	Pf Dd2 inh	GASC1 inh	T cruzi growth-1	T cruzi growth-2	T cruzi growth-3	3T3 cytotox	3T3 cytotox 2
C[C@H]1CCCCO[C@H](CN(C)C(=O)Nc2ccc(F)cc2)[C@@H](C)CN([C@@H](C)CO)C(=O)c2cc(NC(=O)Cc3ccccc3)ccc2O1	x	-75	-1	105*	109*	69	-4	11
C[C@@H]1CN([C@H](C)CO)C(=O)c2ccccc2-c2ccccc2CO[C@H]1CN(C)S(=O)(=O)c1cccs1	x	14	1	u	89	15	21	u
Cc1ccc(S(=O)(=O)NCC[C@H]2CC[C@@H](NC(=O)CC3CC3)[C@H](CO)O2)cc1	0	13	1	9	x	x	x	x
CCc1cnc(N2[C@H](C#N)[C@@H](c3ccc(C#CC(C)C)cc3)[C@H]2CO)s1	x	-23	-1	83	x	x	x	x
Cc1ccc(C)c(NC(=O)C2CN(S(=O)(=O)c3ccccc3)CCN2S(=O)(=O)c2ccccc2)c1 (configuration not stated)	0	x	x	x	x	x	x	x
Cc1c(Br)c([N+](=O)[O-])nn1CC(=O)Nc1cccc(C(F)(F)F)c1	0	x	x	x	x	x	x	x
C[C@@H]1CN([C@H](C)CO)S(=O)(=O)c2ccc(C#Cc3ccccn3)cc2O[C@@H]1CN(C)Cc1ccc(F)cc1	0	-24	-5	116*	105*	64	11	24*
COc1ccc(S(=O)(=O)Nc2ccc3c(c2)C(=O)N([C@H](C)CO)C[C@@H](C)[C@H](CN(C)S(=O)(=O)c2ccc(F)cc2)OCCCC[C@@H](C)O3)cc1	3	-69	-3	105*	105*	59	11	13
CCOC(=O)c1c(C)oc2ccc(OCC(=O)c3ccc(Cl)cc3)cc12	0	x	x	x	x	x	x	x
Cc1cccc(S(=O)(=O)N2CCCCN3[C@H](C2)[C@@H](c2ccc(C#C[C@H](C)O)cc2)[C@@H]3CO)c1	x	-6	0	101*	102*	66	65*	27*
C[C@@H]1CN([C@H](C)CO)S(=O)(=O)c2ccc(/C=C/c3ccccc3)cc2O[C@@H]1CN(C)Cc1cccnc1	0	-33	-2	128*	91	91	83*	96*
C[C@H](CO)N1C[C@H](C)[C@H](CN(C)C(=O)Nc2ccc3c(c2)OCO3)OCCCC[C@H](C)Oc2ccc(NC(=O)NC3CCCCC3)cc2C1=O	0	-16	2	110*	105*	83	-20	-16
N#Cc1cccc(-c2ccc3c(c2)[C@@H]2[C@@H](CCN2Cc2cncnc2)[C@@H](CO)N3)c1	x	-53	1	105*	89	51	-2	12
C[C@@H]1CN([C@H](C)CO)S(=O)(=O)c2ccc(C3=CCCCC3)cc2O[C@@H]1CN(C)S(=O)(=O)c1ccc(F)cc1	x	-55	0	119*	101*	107*	16	61*
O=C(CC(C(=O)O)N1CCCCC1)Nc1cccc([N+](=O)[O-])c1 (configuration not stated)	0	x	x	x	x	x	x	x
C[C@@H]1CN([C@H](C)CO)C(=O)c2cc(NC(=O)Cc3cn(C)c4ccccc34)ccc2O[C@H]1CN(C)S(=O)(=O)c1ccccc1	-29	-29	0	15	x	x	x	x
CO[C@H](CN(C)C(=O)Nc1ccc(C(F)(F)F)cc1)[C@H](C)CN(Cc1ccccc1Cl)[C@@H](C)CO	0	-48	0	114*	101*	100*	50*	104*
CC(C)c1ccc(NC(=O)CSCc2csc3ccccc23)cc1	0	x	x	x	x	x	x	x
C[C@H]1CCCCO[C@@H](CN(C)S(=O)(=O)c2ccc(F)cc2)[C@@H](C)CN([C@@H](C)CO)C(=O)c2cc(NS(=O)(=O)c3ccc(F)cc3)ccc2O1	0	-48	-3	119*	105*	33	-13	-17
Cc1ccc(S(=O)(=O)N(C)C[C@H]2OCCCC[C@@H](C)Oc3ccc(NC(=O)Cc4ccccc4)cc3C(=O)N([C@@H](C)CO)C[C@H]2C)cc1	x	-65	-1	108*	106*	61	-19	-3
